Data from ChEMBL document CHEMBL1129431, “Derivatives of (R)- and (S)-5-fluoro-8-hydroxy-2-(dipropylamino)tetralin: synthesis and interactions with 5-HT1A receptors” (J Med Chem, 1996).
Where “and” joins values, the source holds several entries; their conditions need not be identical. Equal entries are not always repeated.

What was measured:
[1] = target: T1, 5-hydroxytryptamine receptor 1A (Rattus norvegicus) (UniProt P19327); assay: Effect on 5-hydroxytryptamine 1A receptor mediated inhibition of VIP-stimulated cAMP production at dose of 0.01 uM+ 1 uM 5-HT.; assay type: functional; details: values are per cent of control
T1 sequence (whole entry): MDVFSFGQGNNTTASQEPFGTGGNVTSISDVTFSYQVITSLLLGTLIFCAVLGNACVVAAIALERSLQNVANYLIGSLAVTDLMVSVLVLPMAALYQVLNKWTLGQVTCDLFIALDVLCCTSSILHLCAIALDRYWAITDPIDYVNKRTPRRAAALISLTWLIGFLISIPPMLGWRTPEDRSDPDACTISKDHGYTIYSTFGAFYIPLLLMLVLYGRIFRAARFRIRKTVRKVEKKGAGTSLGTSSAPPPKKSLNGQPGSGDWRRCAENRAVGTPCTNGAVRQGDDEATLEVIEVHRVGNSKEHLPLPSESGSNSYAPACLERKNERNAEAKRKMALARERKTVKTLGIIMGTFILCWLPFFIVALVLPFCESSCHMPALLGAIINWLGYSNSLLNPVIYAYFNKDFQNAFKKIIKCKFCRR
How it was run: (§1)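 GH4ZD10 cells expressing rat 5-HT1A receptors were detached with EBSS plus 1 mM EDTA and resuspended to ~1×10^7 cells/mL in Ham's F10 with 0.01% ascorbic acid and 0.1 mM IBMX. After 1 h preincubation at 37 °C they were diluted to 0.8-1.5×10^6 cells/mL, then incubated 20 min at 37 °C with VIP (39 nM final) plus compound, alone or with 5-HT, in duplicate. The reaction was stopped by boiling. cAMP was measured in triplicate by protein-binding assay and expressed as % of the VIP-stimulated response.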

[2] = target: T1, 5-hydroxytryptamine receptor 1A (Rattus norvegicus); assay: Effect on 5-hydroxytryptamine 1A receptor mediated inhibition of VIP-stimulated cAMP production at dose of 1 uM; assay type: functional; details: values are per cent of control; how it was run: as §1
[3] = target: T1, 5-hydroxytryptamine receptor 1A (Rattus norvegicus); assay: Effect on 5-hydroxytryptamine 1A receptor mediated inhibition of VIP-stimulated cAMP production at dose of 50 uM; assay type: functional; details: values are per cent of control
How it was run: (§2)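 GH4ZD10 cells expressing rat 5-HT1A receptors, detached with EDTA-supplemented Ca/Mg-free EBSS and resuspended in Ham's F10 with 0.01% ascorbic acid and 0.1 mM IBMX. Preincubated 1 h at 37 °C, then 0.8-1.5×10^6 cells/mL incubated 20 min at 37 °C with VIP (39 nM final) plus compounds. Duplicate samples stopped by boiling. cAMP measured in triplicate by protein-binding assay. Results are given as % of the VIP-stimulated response.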

[4] = target: T1, 5-hydroxytryptamine receptor 1A (Rattus norvegicus); assay: Effect against 5-hydroxytryptamine 1A receptor mediated inhibition of VIP-stimulated cAMP production at 0.1 uM dose; assay type: functional; details: values are per cent of control; how it was run: as §1
[5] = target: T1, 5-hydroxytryptamine receptor 1A (Rattus norvegicus); assay: Effect on 5-hydroxytryptamine 1A receptor mediated inhibition of VIP-stimulated cAMP production at dose of 10 uM; assay type: functional; details: values are per cent of control; how it was run: as §1
[6] = target: T1, 5-hydroxytryptamine receptor 1A (Rattus norvegicus); assay: Effect on 5-hydroxytryptamine 1A receptor-mediated inhibition of VIP-stimulated cAMP production at dose of 1 uM+ 10 uM 5-HT.; assay type: functional; details: values are per cent of control; how it was run: as §1
[7] = target: T2, 5-hydroxytryptamine receptor 1A (Rattus norvegicus, UniProt P19327); assay: Binding affinity against rat hippocampal 5-hydroxytryptamine 1A (5-HT1A) receptor determined using [3H]8-OH-DPAT as radioligand; assay type: tissue-based, Hippocampus
T2 sequence (P19327 whole entry): T1 sequence (whole entry)

[8] = target: T1, 5-hydroxytryptamine receptor 1A (Rattus norvegicus); assay: Effect on 5-hydroxytryptamine 1A receptor mediated inhibition of VIP-stimulated cAMP production at dose of 0.05 uM; assay type: functional; details: values are per cent of control; how it was run: as §2
[9] = target: T1, 5-hydroxytryptamine receptor 1A (Rattus norvegicus); assay: Effect on 5-hydroxytryptamine 1A receptor mediated inhibition of VIP-stimulated cAMP production at dose of 0.1 uM + 1 uM 5-HT.; assay type: functional; details: values are per cent of control; how it was run: as §1
[10] = target: T1, 5-hydroxytryptamine receptor 1A (Rattus norvegicus); assay: Effect on 5-hydroxytryptamine 1A receptor mediated inhibition of VIP-stimulated cAMP production at dose of 1 uM+ 10 uM 5-HT.; assay type: functional; details: values are per cent of control; how it was run: as §1
[11] = target: T1, 5-hydroxytryptamine receptor 1A (Rattus norvegicus); assay: Effect on 5-hydroxytryptamine 1A receptor mediated inhibition of VIP-stimulated cAMP production at dose of 30 uM; assay type: functional; details: values are per cent of control; how it was run: as §1
[12] = target: T1, 5-hydroxytryptamine receptor 1A (Rattus norvegicus); assay: (§3) Effect on 5-hydroxytryptamine 1A receptor mediated inhibition of VIP-stimulated cAMP production at dose of 1 uM+ 50 uM 5-HT.; assay type: functional; details: values are per cent of control; how it was run: as §2
[13] = target: T1, 5-hydroxytryptamine receptor 1A (Rattus norvegicus); assay: as §3; assay type: functional; details: values are per cent of control; how it was run: as §1; remark: listed apart in the source
[14] = target: T1, 5-hydroxytryptamine receptor 1A (Rattus norvegicus); assay: Effect on 5-hydroxytryptamine 1A receptor mediated inhibition of VIP-stimulated cAMP production at dose of 1 uM+ 0.1 uM 5-HT.; assay type: functional; details: values are per cent of control; how it was run: as §2
[15] = target: T1, 5-hydroxytryptamine receptor 1A (Rattus norvegicus); assay: Effect on 5-hydroxytryptamine 1A receptor mediated inhibition of VIP-stimulated cAMP production at dose of 1 uM+ 1 uM 5-HT.; assay type: functional; details: values are per cent of control; how it was run: as §2
[16] = target: T1, 5-hydroxytryptamine receptor 1A (Rattus norvegicus); assay: Effect on 5-hydroxytryptamine 1A receptor mediated inhibition of VIP-stimulated cAMP production at dose of 0+ 1 uM 5-HT.; assay type: functional; details: values are per cent of control; how it was run: as §2
[17] = target: T1, 5-hydroxytryptamine receptor 1A (Rattus norvegicus); assay: Effect on 5-hydroxytryptamine 1A receptor mediated inhibition of VIP-stimulated cAMP production at dose of 0.1 uM + 10 uM 5-HT.; assay type: functional; details: values are per cent of control; how it was run: as §2
[18] = target: T1, 5-hydroxytryptamine receptor 1A (Rattus norvegicus); assay: Effect on 5-hydroxytryptamine 1A receptor mediated inhibition of VIP-stimulated cAMP production at dose of 0.1 uM + 0.1 uM 5-HT.; assay type: functional; details: values are per cent of control; how it was run: as §2

| SMILES | response, % of control [2] [%] | Ki [7] [nM] | response, % of control [9] [%] | also measured |
| --- | --- | --- | --- | --- |
| CCCN(CCC)[C@@H]1CCc2c(F)cccc2C1 [listing 1 of 2 here] | 85 |  |  | response, % of control [1]: 60%; response, % of control [3]: 78%; response, % of control [4]: 93% and 98%; response, % of control [5]: 81%; response, % of control [6]: 58% |
| CCCN(CCC)[C@H]1CCc2cccc(-c3ccco3)c2C1 |  | 1.8 |  |  |
| CCCN(CCC)[C@H]1CCc2c(F)ccc(-c3cccs3)c2C1 [listing 1 of 3 here] |  | 32.7 |  |  |
| CCCN(CCCCN1C(=O)CC2(CCCC2)CC1=O)[C@@H]1CCc2c(F)ccc(O)c2C1 | 66 | < 0.3 | 68 | response, % of control [8]: 72%; response, % of control [3]: 68% |
| CCCN(CCC)[C@@H]1CCc2c(F)ccc(OS(=O)(=O)C(F)(F)F)c2C1 [listing 1 of 2 here] | 91 |  | 60 | response, % of control [10]: 52%; response, % of control [11]: 48%; response, % of control [4]: 98%; response, % of control [5]: 61% |
| CCCN(CCCCN1C(=O)CC2(CCCC2)CC1=O)[C@@H]1CCc2c(F)ccc(OC)c2C1 | 56 | < 0.3 | 56 | response, % of control [12]: 40%; response, % of control [8]: 62%; response, % of control [3]: 41% |
| CCCN(CCC)[C@@H]1CCc2c(F)ccc(-c3cccs3)c2C1 [listing 1 of 3 here] |  | 35 |  |  |
| CCCN(CCC)[C@H]1CCc2c(F)cccc2C1 | 86 |  | 61 | response, % of control [3]: 86%; response, % of control [4]: 85%; response, % of control [13]: 73% |
| CCCN(CCC)[C@H]1CCc2c(F)ccc(OS(=O)(=O)C(F)(F)F)c2C1 |  | 490 |  |  |
| CCCN(CCC)[C@H]1CCc2c(F)ccc(C(C)=O)c2C1 |  | 13.6 |  |  |
| CCCN(CCC)[C@@H]1CCc2c(F)ccc(O)c2C1 | 78 |  | 57 | response, % of control [4]: 86%; response, % of control [5]: 61% |
| CCCN(CCC)[C@H]1CCc2c(F)ccc(-c3cccs3)c2C1 [listing 2 of 3 here] | 96 |  | 57 | response, % of control [4]: 99%; response, % of control [5]: 88% |
| CCCN(CCC)[C@@H]1CCc2c(F)ccc(C(C)=O)c2C1 |  | 6.9 |  |  |
| CCCN(CCC)[C@@H]1CCc2c(F)cccc2C1 [listing 2 of 2 here] |  | 136 |  |  |
| CCCN(CCC)[C@H]1CCc2c(F)ccc(-c3cccs3)c2C1 [listing 3 of 3 here] |  | 32.7 |  |  |
| CCCN(CCCCN1C(=O)CC2(CCCC2)CC1=O)[C@H]1CCc2c(F)ccc(-c3ccco3)c2C1 |  | 7.5 | 62 | response, % of control [10]: 68%; response, % of control [14]: 58% and 66% |
| CCCN(CCCCN1C(=O)CC2(CCCC2)CC1=O)[C@@H]1CCc2c(F)ccc(-c3ccco3)c2C1 | 60 | 1.1 |  | response, % of control [15]: 60%; response, % of control [16]: 62%; response, % of control [17]: 54%; response, % of control [18]: 57% |
| CCCN(CCC)[C@@H]1CCc2c(F)ccc(-c3cccs3)c2C1 [listing 2 of 3 here] | 93 |  | 60 | response, % of control [10]: 58%; response, % of control [11]: 61%; response, % of control [4]: 98%; response, % of control [5]: 79% |
| CCCN(CCC)[C@@H]1CCc2c(F)ccc(OS(=O)(=O)C(F)(F)F)c2C1 [listing 2 of 2 here] |  | 18.5 |  |  |
| CCCN(CCC)[C@@H]1CCc2c(F)ccc(-c3cccs3)c2C1 [listing 3 of 3 here] |  | 35 |  |  |
| CCCN(CCC)[C@@H]1CCc2cccc(S(=O)(=O)C(F)(F)F)c2C1 |  | 3.8 |  |  |
| CCCN(CCC)[C@H]1CCc2cccc(-c3cccs3)c2C1 |  | 5.5 |  |  |
